Paper PMC4101349 (Translational Oncology, 2014)

Legend:
A549 cells = assay: Alamar Blue cytotoxicity assay, A549; assay type: cell-based; settings: Homo sapiens, A549, 72 h, read-out: IC50 (50% inhibition of cell growth)
In short: (§1)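 Cells were seeded at 3000 per well and incubated overnight at 37°C. They were then exposed for 72 h to a range of test compound concentrations, alone or combined with a PI3K inhibitor. Alamar Blue was added for 6 h and absorbance read at 570 and 600 nm. IC50 was derived by the median-effect principle, as mean ± SD of three independent experiments. A549 was kept in DMEM; other lines in RPMI 1640 with 10% FBS, at 37°C and 5% CO2.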

H460 cells [1] = assay: H460 xenograft: histopathology of tumor; assay type: in vivo, BALB/c nude mice; settings: H460-xenografted mice; 29th day; histopathologic examination
In short: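 Nude mice were inoculated s.c. in the flank with H460 cells (approximately 3 × 10^6 to 5 × 10^6 in 100 μl PBS). Dosing began at about 100 mm3: test compound 5 mg/kg i.v. every other day ×5, PI3K inhibitor 40 mg/kg i.p. daily, or both. Tumors were taken 24 h after the final treatment for cleaved caspase-3 immunohistochemistry. Lungs were taken 29 days after transplantation for H&E histology.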

H460 cells [2] = assay: Alamar Blue cytotoxicity assay, H460; assay type: cell-based; settings: Homo sapiens, NCI-H460, 72 h, read-out: IC50 (50% inhibition of cell growth)
In short: as §1

PC9/gef B4 cells [3] = assay: Alamar Blue cytotoxicity assay, PC9/gef B4; assay type: cell-based; settings: Homo sapiens, 72 h, read-out: IC50 (50% inhibition of cell growth)
In short: as §1

[4] = system: H460, A549, PC9, or PC9/gef B4 cells; assay: Mouse xenograft models, suppression of tumor growth; assay type: in vivo, BALB/c nude mice; settings: H460, A549, PC9, PC9/gef B4 xenografts; BO-1509 5 mg/kg i.v. every other day times five; LY294002 40 mg/kg i.p. daily
[5] = system: DNA repair proteins (Mre11, Nbs1, pNbs1, Rad50, Rad51, FANCD2); assay: Western blot of DNA repair proteins in lung cancer cells; assay type: cell-based, human; settings: LY294002 40 μM with 20 μM BO-1509, 24 hours; H460, A549, PC9, PC9/gef B4
In short: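 H460, A549, PC9 and PC9/gef B4 cells were treated for 24 h with 10-80 μM test compound. Alternatively, they received 20 μM test compound and/or 40 μM PI3K inhibitor for 24 h. Lysates in electrophoresis sample buffer were run on SDS-PAGE and transferred to PVDF. Membranes took primary antibodies overnight at 4°C and HRP secondary antibody for 1 h at room temperature. Detection was by chemiluminescence, with β-actin as loading control.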

[6] = Blood enzymes / biochemical parameters in treated mice; assay type: in vivo; settings: 10th day; BALB/c nude mice; mean ± SD
In short: (§2)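 Male BALB/c nude mice, six weeks old, received vehicle, test compound, PI3K inhibitor, or both. The test compound was given at 5 mg/kg i.v. on days 0, 2, 4, 6 and 8; the inhibitor at 40 mg/kg i.p. daily. Vehicle was 0.9% saline with 8% DMSO, 6% Tween-80 and 16% cremophor. Hematological and serum biochemical parameters were measured 1 day after the last i.v. injection.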

[7] = Complete blood profile in treated mice; assay type: in vivo, BALB/c nude mice; settings: 10th day
In short: as §2

PC9/gef B4 cells [8] = assay: Mouse xenograft model, PC9/gef B4; assay type: in vivo, BALB/c nude mice; settings: PC9/gef B4-xenografted mice; LY294002 40 mg/kg i.p. daily
In short: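 PC9/gef B4 cells were implanted s.c. in the flank of male BALB/c nude mice, six weeks old. At about 70 mm3, mice were randomized into four groups: vehicle, test compound 5 mg/kg i.v. every other day ×5, PI3K inhibitor by daily i.p. injection, or the combination. Vehicle was saline with 8% DMSO, 6% Tween-80 and 16% cremophor. Caliper tumor volume was calculated as (length × width²)/2.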

PC9 cells = assay: Alamar Blue cytotoxicity assay, PC9; assay type: cell-based; settings: Homo sapiens, PC-9, 72 h, read-out: IC50 (50% inhibition of cell growth)
In short: as §1

## O=c1cc(N2CCOCC2)oc2c(-c3ccccc3)cccc12 [LY294002, 2-(4-morpholinyl)-8-phenyl-4H-1-benzopyran-4-one]
A549 cells
  IC50: 28.4 ± 4.3 µM
H460 cells [1]
  metastasis in the lungs: 80%
H460 cells [2]
  IC50: 111 ± 15.1 µM
PC9/gef B4 cells [3]
  IC50: 31.3 ± 3.8 µM
[4]
  suppression of the tumor burden: limited
[5]
  BO-1509-induced increase in pNbs1 and Rad51: suppressed
[6]
  AST: 75.6 ± 17.8 U/l
  Alanine aminotransferase: 31.6 ± 2.5 U/l
  Blood urea nitrogen: 25.0 ± 5.8 mg/dL
  Glucose (GLU-P): 172 ± 23 mg/dL
  LDH: 463 ± 117 U/l
[7]; BALB/c nude mice, mean ± SD
  Basophils: 0.07 ± 0.00 10^3/μl
  Eosinophils: 0.06 ± 0.01 10^3/μl
  Hematocrit: 54.1 ± 0.70%
  Hemoglobin: 16.25 ± 0.10 g/dL
  Lymphocytes: 0.81 ± 0.10 10^3/μl
  Mean cell hemoglobin: 15.40 ± 0.09 pg
  Mean cell volume: 51.5 ± 0.30 fL
  Mean corpuscular hemoglobin concentration: 29.90 ± 0.30 g/dL
  Monocytes: 0.15 ± 0.05 10^3/μl
  Neutrophils: 1.27 ± 0.10 10^3/μl
  Platelets: 783 ± 86 10^3/μl
  RBC distribution width: 20.90 ± 1.00%
  RBCs: 10.53 ± 0.10 10^6/μl
  WBCs: 2.37 ± 0.20 10^3/μl
[7]; treated mice versus control
  decrease of RBC count and hemoglobin concentration: minimal changes
PC9/gef B4 cells [8]
  suppression of the tumor burden: ~40%
PC9 cells
  IC50: 56.9 ± 1.1 µM
